Reference: ChEMBL document CHEMBL4665889, “Design, Synthesis, and Pharmacological Characterization of a Neutral, Non-Prodrug Thrombin Inhibitor with Good Oral Pharmacokinetics” (J Med Chem, 2020)

Legend:
[1] = target: T1, Nuclear receptor subfamily 1 group I member 2 (Homo sapiens, UniProt O75469); test: Activation of human PXR human hepatocytes assessed as induction of CYP3A4 mRNA expression incubated for 48 hrs by qPCR analysis; assay type: ADME, tissue-based, Hepatocyte
T1 sequence (O75469 whole entry): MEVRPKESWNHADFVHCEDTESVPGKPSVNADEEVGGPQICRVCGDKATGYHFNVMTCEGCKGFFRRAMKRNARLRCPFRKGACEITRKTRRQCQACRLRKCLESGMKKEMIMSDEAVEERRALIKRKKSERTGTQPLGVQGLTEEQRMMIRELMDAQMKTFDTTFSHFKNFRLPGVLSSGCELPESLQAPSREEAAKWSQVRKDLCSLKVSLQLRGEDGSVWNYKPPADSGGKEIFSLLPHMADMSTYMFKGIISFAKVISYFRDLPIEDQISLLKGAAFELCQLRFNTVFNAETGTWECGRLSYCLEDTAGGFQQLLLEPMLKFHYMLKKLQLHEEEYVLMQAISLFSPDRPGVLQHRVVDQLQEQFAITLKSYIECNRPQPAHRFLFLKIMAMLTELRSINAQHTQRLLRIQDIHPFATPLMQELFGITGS
Method in brief: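 Human hepatocytes in collagen sandwich, cultured 1 d, then treated with eight 1:3 serial concentrations for 2 consecutive days with daily media change. mRNA isolated on magnetic beads, reverse transcribed, and quantified by TaqMan qRT-PCR against actin/tubulin. Fold induction over vehicle by ΔΔCt; NOEL reported.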

Plasma = test: Anticoagulation activity in human plasma assessed as drug level causing doubling of prothrombin time incubated for 3 mins; assay type: functional; conditions: 0.05 h
Method in brief: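 Citrated human plasma (0.11 M citrate 1:9, spun ~4000g 15 min) incubated with compound at 37 °C for 3 min. Clotting started with thromboplastin and time to coagulation recorded. Value is the concentration doubling clotting time (PT or aPTT).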

[2] = Ratio of drug level in blood to plasma in Wistar Hannover rat at 0.3 to 0.5 mg/kg, iv by LC-MS/MS analysis; assay type: ADME, organism-based; conditions: blood and plasma, dose 0.3-0.5 mg/kg, time <=24 hrs
[3] = Half life in Wistar Hannover rat at 0.3 to 0.5 mg/kg, iv by LC-MS/MS analysis; assay type: ADME, organism-based; conditions: in vivo, dose 0.3-0.5 mg/kg, time <=24 hrs
Method in brief: (§1)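 Male Wistar Hannover rats, catheterized under isoflurane; one day later iv injection into lateral tail vein at 0.3 to 0.5 mg/kg in plasma containing 2% DMSO. Blood sampled via catheter from 0.033 to 24 h. Plasma precipitated with acetonitrile, analysed by LC-MS/MS (10 mM ammonium acetate pH 3.0/acetonitrile gradient). PK parameters calculated from plasma concentrations.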

[4] = Permeability from apical to basolateral side in human Caco2 cells incubated for 2 hrs by LC-MS/MS analysis; assay type: ADME, cell-based; conditions: Caco-2
Method in brief: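 Caco-2 cells grown 15 d on 0.4 μm inserts, TEER ≥600 Ω. Compound (DMSO stock diluted 100-fold) in HBSS pH 7.4 with 10 mM HEPES and 20 mM glucose, added apically or basolaterally. Incubated 2 h at 37 °C and analysed by LC-MS/MS. Papp = (Vr/P0)·(1/S)·(P2/t); mean and SD.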

[5] = Oral bioavailability in Wistar Hannover rat at 1 mg/kg by LC-MS/MS analysis; assay type: ADME, organism-based; conditions: in vivo, time <=24 hrs
Method in brief: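 Catheterized male Wistar Hannover rats dosed by gavage at 1 mg/kg in 10% ethanol/40% PEG/50% water. Blood taken via catheter at 0.083 to 24 h. Plasma precipitated with acetonitrile and analysed by LC-MS/MS. Bioavailability derived against iv dosing at 0.3 to 0.5 mg/kg.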

Cytochrome P450 = test: Inhibition of CYP450 (unknown origin) at 20 uM; assay type: ADME, protein assay; conditions: human
[6] = Clearance in Wistar rat hepatocytes at 1 uM incubated up to 90 mins by LC-MS/MS analysis; assay type: ADME, cell-based, Hepatocyte; conditions: Wistar
Method in brief: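 Fresh male Wistar rat hepatocytes, 1 × 10⁶ viable cells/mL, in Williams' medium E at 37 °C, pH 7.4, with 1 μM substrate and <1% acetonitrile. Samples at 2–90 min quenched in acetonitrile and analysed by LC-MS/MS.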

[7] = Blood clearance in Wistar Hannover rat at 0.3 to 0.5 mg/kg, iv by LC-MS/MS analysis; assay type: ADME, organism-based; conditions: whole blood, dose 0.3-0.5 mg/kg, time <=24 hrs; method in brief: as §1
[8] = AUC/dose in Wistar Hannover rat at 0.3 to 0.5 mg/kg, iv by LC-MS/MS analysis; assay type: ADME, organism-based; conditions: in vivo, dose 0.3-0.5 mg/kg, time <=24 hrs; method in brief: as §1
[9] = target: T1, Nuclear receptor subfamily 1 group I member 2; test: Activation of human PXR expressed in human HepG2 cells; assay type: ADME, cell-based
Method in brief: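 HepG2 cells transiently co-transfected with human PXR and a luciferase reporter under the human CYP3A4 promoter, 48 h before readout. 24 h after seeding, 1:3 serial dilutions (2 nM to 50 μM, 0.5% DMSO) added. Luminescence normalized to rifampicin (100%) and DMSO (0%). MEC is the lowest concentration raising signal above 4-fold SD of DMSO background.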

[10] = Volume of distribution at steady state in Wistar Hannover rat at 0.3 to 0.5 mg/kg, iv by LC-MS/MS analysis; assay type: ADME, organism-based; conditions: in vivo, dose 0.3-0.5 mg/kg, time <=24 hrs, read-out: Vdss; method in brief: as §1
[11] = MRT in Wistar Hannover rat at 0.3 to 0.5 mg/kg, iv by LC-MS/MS analysis; assay type: ADME, organism-based; conditions: in vivo, dose 0.3-0.5 mg/kg, time <=24 hrs; method in brief: as §1

blood plasma ratio [2]: 1.24
half-life [3]: 1.3 h
Papp A→B at 2 h [4]: 12.6 ×10⁻⁶ cm/s
bioavailability [5]: 46%
inhibition (INH) (Cytochrome P450): Not Active
CLhep predicted at 1 µM [6]: 38.3 mL/min/kg
clearance [7]: 28.3 mL/min/kg
AUC/dose [8]: 0.48 kg·h/L
MEC [9]: 0.69 µM
Vd [10]: 2.4 L/kg
MRT [11]: 1.1 h
Structure (SMILES): COc1cc(C(=O)N2CC[C@@H](O)[C@H](C)C2)cc2nc(NCc3cccc(Cl)c3)oc12
NOAEL [1]: 370 ng/mL
2PT (Plasma): 6 µM
